Laboratory results: ChEMBL document CHEMBL4680121, “Development of (4-methoxyphenyl)-1H-tetrazol-5-amine regioisomers as a new class of selective antitubercular agents” (Eur J Med Chem, 2020)

Assays:
[1] = tested on: Mycobacterium tuberculosis; experiment: Potentiation of streptomycin-induced antimycobacterial activity against Mycobacterium tuberculosis H37Rv ATCC 25618 assessed as fold decrease in streptomycin MIC at 1/2X MIC incubated for 14 days in presence of streptomycin by MABA method; type: functional; conditions: time 14 day
In short: (§1)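 Combination assay in Middlebrook 7H9 broth with 10% OADC. The reference drug (INH, RMP, SM or EMB) was varied from 1 to 1/32 of its MIC, and the test derivative was fixed at 1/2 its own MIC. Single-agent MICs were determined first by MABA. Inoculum was 1 McFarland, with 14 days of incubation at 37 °C. The endpoint was the lowest reference-drug concentration that inhibited growth.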

Mycobacterium kansasii = experiment: Antibacterial activity against Mycobacterium kansasii assessed as inhibition of microbial growth incubated for 1 week by MABA method; type: functional; conditions: 168 h, time 1 weeks
In short: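 Microplate Alamar Blue assay using two-fold serial microdilution in Middlebrook 7H9 broth with 10% OADC, compounds 0.125–512 µg/ml from DMSO stocks. Inoculum came from fresh LJ culture, was adjusted to McFarland 1 and diluted 1:20. Plates were incubated 1 week at 37 °C, Alamar blue was added and plates were re-incubated 24 h. MIC was the lowest concentration preventing the blue-to-pink change. Each plate carried growth and sterile controls.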

[2] = tested on: Mycobacterium tuberculosis; experiment: Antitubercular activity against Mycobacterium tuberculosis H37Rv ATCC 25618 assessed as rifampicin MIC incubated for 14 days in presence of rifampicin by MABA method; type: functional; conditions: H37Rv ATCC 25618, 336 h, time 14 day
In short: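 In Middlebrook 7H9 with 10% OADC, the reference drug (INH, RMP, SM or EMB) at 1 to 1/32 of its MIC alone was mixed with the test derivative fixed at 1/2 its MIC. 4 ml samples were inoculated with McFarland 1 suspension and incubated 14 days at 37 °C. MIC is the lowest drug concentration in combination that inhibited growth.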

Mycobacterium avium = experiment: Antimycobacterial activity against Mycobacterium avium assessed as inhibition of microbial growth incubated for 1 week by MABA method; type: functional; conditions: 168 h, time 1 weeks
In short: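 Microplate Alamar Blue assay in Middlebrook 7H9 broth with 10% OADC. Inoculum from fresh LJ culture was adjusted to McFarland 1 and diluted 1:20. DMSO stocks were two-fold serially diluted to final 0.125–512 µg/ml, with growth and sterile controls. Plates ran 1 week at 37 °C, then Alamar blue was added for 24 h. MIC is the lowest concentration preventing the blue-to-pink change.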

Staphylococcus aureus = experiment: Antibacterial activity against Staphylococcus aureus NCTC 4163 assessed as bacterial growth inhibition measured after 18 hrs by two-fold serial microdilution method; type: functional
In short: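 Two-fold serial broth microdilution in MH II medium following modified CLSI procedures. Compounds were dissolved in DMSO and diluted in medium to at most 1% solvent, tested from 0.03125 to 512 μg/ml. Final inoculum 10^6 CFU/ml. MIC was taken as the lowest concentration with no visible growth after 18 h at 35 °C.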

[3] = tested on: Mycobacterium tuberculosis; experiment: Antitubercular activity against Mycobacterium tuberculosis H37Rv ATCC 25618 assessed as reduction in bacterial growth incubated for 14 days in presence of 1/2 x MIC streptomycin by MABA method; type: functional; conditions: H37Rv ATCC 25618, 336 h, time 14 day
In short: (§2)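 Checkerboard-type combination in Middlebrook 7H9 with 10% OADC. The test derivative at 1 to 1/32 of its MIC alone was mixed with the reference drug fixed at 1/2 its MIC. 4 ml samples were inoculated with McFarland 1 suspension and incubated 14 days at 37 °C. MIC is the lowest derivative concentration in combination that inhibited growth in liquid medium.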

[4] = tested on: Mycobacterium tuberculosis; experiment: Antitubercular activity against Mycobacterium tuberculosis Spec.192 assessed as reduction in bacterial growth incubated for 14 days in presence of 1/2 x MIC isoniazid by MABA method; type: functional; conditions: Mycobacterium tuberculosis, 192, 336 h; time 14 day; in short: as §2
[5] = Cytotoxicity against human HTB-140 cells assessed as LDH release at 100 uM incubated for 72 hrs by LDH assay; type: cell-based; conditions: htb-140, 72 h
In short: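 LDH release measured with a kit after 72 h exposure to 100 μM compound. Cells were seeded at 1×10^4 per well in DMEM or EMEM with 2% FBS. Absorbance was read at 490 nm. Release (%) = (A sample − A low control)/(A high control − A low control) × 100, with the Triton X-100 (1%) control taken as 100% release. Values are mean ± SD of three independent experiments run in triplicate.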

[6] = tested on: Mycobacterium tuberculosis; experiment: Antitubercular activity against Mycobacterium tuberculosis H37Rv ATCC 25618 assessed as fractional inhibitory concentration index incubated for 14 days in presence of 1/2 x MIC isoniazid by MABA method; type: functional; conditions: time 14 day
In short: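 Interaction analysis in Middlebrook 7H9 with 10% OADC. Combination MICs came from mixing the derivative (1 to 1/32 MIC) with the reference drug at 1/2 MIC, and the reverse, after 14 days at 37 °C with McFarland 1 inoculum. FICI was calculated from the combination MIC values and the MICs alone.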

[7] = tested on: Mycobacterium tuberculosis; experiment: Antitubercular activity against Mycobacterium tuberculosis H37Rv ATCC 25618 assessed as reduction in bacterial growth incubated for 14 days in presence of 1/2 x MIC ethambutol by MABA method; type: functional; conditions: H37Rv ATCC 25618, 336 h, time 14 day; in short: as §2
[8] = tested on: Mycobacterium tuberculosis; experiment: Potentiation of rifampicin-induced antimycobacterial activity against Mycobacterium tuberculosis Spec.192 assessed as fold decrease in rifampicin MIC at 1/2X MIC incubated for 14 days in presence of rifampicin by MABA method; type: functional; conditions: time 14 day; in short: as §1
[9] = tested on: Mycobacterium tuberculosis; experiment: Potentiation of ethambutol-induced antimycobacterial activity against Mycobacterium tuberculosis Spec.192 assessed as fold decrease in ethambutol MIC at 1/2X MIC incubated for 14 days in presence of ethambutol by MABA method; type: functional; conditions: time 14 day; in short: as §1
[10] = tested on: Mycobacterium tuberculosis; experiment: Potentiation of rifampicin-induced antimycobacterial activity against Mycobacterium tuberculosis H37Rv ATCC 25618 assessed as fold decrease in rifampicin MIC at 1/2X MIC incubated for 14 days in presence of rifampicin by MABA method; type: functional; conditions: time 14 day; in short: as §1
[11] = tested on: Mycobacterium tuberculosis; experiment: Potentiation of ethambutol-induced antimycobacterial activity against Mycobacterium tuberculosis H37Rv ATCC 25618 assessed as fold decrease in ethambutol MIC at 1/2X MIC incubated for 14 days in presence of ethambutol by MABA method; type: functional; conditions: time 14 day; in short: as §1

For COc1ccc(-n2nnnc2Nc2ccc(Br)cc2)cc1, the “fold change (FC)” value [1] was 4, the MIC (Mycobacterium kansasii) was 512 µg/mL and the MIC [2] was 0.25 µg/mL. It also gave an MIC (Mycobacterium avium) of 512 µg/mL, an MIC (Staphylococcus aureus) greater than 256 µg/mL and an MIC [3] of 0.25 µg/mL. For the same compound, the MIC [4] was 0.25 µg/mL, the Activity [5] was “Non-Toxic” and the “fractional inhibitory concentration index (FICI)” value [6] was 4.125. It also gave an MIC [7] of 0.25 µg/mL.
In the case of COc1ccc(-n2nnnc2Nc2cccc(Br)c2)cc1, the “fold change (FC)” value [1] is reported as 2, the “fold change (FC)” value [8] is reported as 2 and the MIC (Mycobacterium kansasii) is reported as 512 µg/mL. It also gave an MIC [2] of 0.25 µg/mL, an MIC (Mycobacterium avium) of 256 µg/mL and an MIC (Staphylococcus aureus) greater than 256 µg/mL. The MIC [3] was 0.5 µg/mL, the MIC [4] was 0.25 µg/mL and the “fold change (FC)” value [9] was 2. For the same compound, the “fold change (FC)” value [10] was 2, the Activity [5] was less than 17% and the “fold change (FC)” value [11] was 2. The “fractional inhibitory concentration index (FICI)” value [6] was 4.125 and the MIC [7] was 0.5 µg/mL.
